# Marks after values point to notes of the source that are not given here.
# Test: Pharmacokinetics of CK and its metabolite 20
# Format: in vivo, healthy Chinese volunteers
# How it was run: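 Healthy adults given one oral tablet dose fasting (overnight, or 10 h in a crossover food-effect arm); 30 subjects from the 100/200/400 mg groups were pooled with 24 from 200 mg fasting periods. Plasma was stored at −70°C, extracted with MTBE plus internal standards and assayed by LC-MS/MS. Cmax was observed and AUClast calculated by linear trapezoid, each divided by dose. The metabolite/parent ratio was also calculated. Genotyping used Sequenom MassARRAY, and log-transformed values were compared by one-way ANOVA.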
structure (smiles),measurement,setting,value
"CC(C)=CCC[C@](C)(O)[C@H]1CC[C@]2(C)[C@@H]1[C@H](O)C[C@@H]1[C@@]3(C)CC[C@H](O)C(C)(C)[C@@H]3CC[C@]12C [20(S)-PPD, 20(S)-protopanaxadiol]",20(S)-PPD AUClast/D,"CFTR rs2106155 CC, mean (SD)",0.76 (0.87)
same,20(S)-PPD Cmax/D,"CFTR rs2106155 CC, mean (SD)",0.02 (0.02)
same,Ratio 20(S)-PPD/CK AUClast/D,"CFTR rs2106155 CC, mean (SD)",3.73 (6.73) %
same,Ratio 20(S)-PPD/CK Cmax/D,"CFTR rs2106155 CC, mean (SD)",0.80 (1.29) %
same,20(S)-PPD AUClast/D,"CFTR rs2237726 CC, mean (SD)",0.72 (0.85)
same,20(S)-PPD Cmax/D,"CFTR rs2237726 CC, mean (SD)",0.02 (0.02)
same,Ratio 20(S)-PPD/CK AUClast/D,"CFTR rs2237726 CC, mean (SD)",3.53 (6.59) %
same,Ratio 20(S)-PPD/CK Cmax/D,"CFTR rs2237726 CC, mean (SD)",0.80 (1.27) %
same,20(S)-PPD AUClast/D,"CFTR rs2237726 CT, mean (SD)",0.84 (0.78)
same,20(S)-PPD Cmax/D,"CFTR rs2237726 CT, mean (SD)",0.03 (0.03)
same,Ratio 20(S)-PPD/CK AUClast/D,"CFTR rs2237726 CT, mean (SD)",4.43 (5.17) %
same,Ratio 20(S)-PPD/CK Cmax/D,"CFTR rs2237726 CT, mean (SD)",1.42 (2.13) %
same,20(S)-PPD AUClast/D,"CFTR rs2237726 TT, mean (SD)",1.10 (0.47)
same,20(S)-PPD Cmax/D,"CFTR rs2237726 TT, mean (SD)",0.03 (0.02)
same,Ratio 20(S)-PPD/CK AUClast/D,"CFTR rs2237726 TT, mean (SD)",7.40 (10.14) %
same,Ratio 20(S)-PPD/CK Cmax/D,"CFTR rs2237726 TT, mean (SD)",1.63 (2.04) %
same,20(S)-PPD AUClast/D,"CFTR rs4148711 AA, mean (SD)",0.97 (0.49)
same,20(S)-PPD Cmax/D,"CFTR rs4148711 AA, mean (SD)",0.04 (0.02)
same,Ratio 20(S)-PPD/CK AUClast/D,"CFTR rs4148711 AA, mean (SD)",5.87 (7.37) %
same,Ratio 20(S)-PPD/CK Cmax/D,"CFTR rs4148711 AA, mean (SD)",1.40 (1.51) %
same,20(S)-PPD AUClast/D,"CFTR rs4148711 AT, mean (SD)",0.90 (0.98)
same,20(S)-PPD Cmax/D,"CFTR rs4148711 AT, mean (SD)",0.03 (0.04)
same,Ratio 20(S)-PPD/CK AUClast/D,"CFTR rs4148711 AT, mean (SD)",4.70 (7.26) %
same,Ratio 20(S)-PPD/CK Cmax/D,"CFTR rs4148711 AT, mean (SD)",1.40 (2.23) %
same,20(S)-PPD AUClast/D,"CFTR rs4148711 TT, mean (SD)",0.63 (0.57)
same,20(S)-PPD Cmax/D,"CFTR rs4148711 TT, mean (SD)",0.02 (0.02)
same,Ratio 20(S)-PPD/CK AUClast/D,"CFTR rs4148711 TT, mean (SD)",2.87 (3.42) %
same,Ratio 20(S)-PPD/CK Cmax/D,"CFTR rs4148711 TT, mean (SD)",0.66 (0.71) %
same,20(S)-PPD AUClast/D,"NR1I2 rs1464602 AA, mean (SD)",0.69 (0.50)
same,20(S)-PPD Cmax/D,"NR1I2 rs1464602 AA, mean (SD)",0.02 (0.02)
same,Ratio 20(S)-PPD/CK AUClast/D,"NR1I2 rs1464602 AA, mean (SD)",3.33 (3.32) %
same,Ratio 20(S)-PPD/CK Cmax/D,"NR1I2 rs1464602 AA, mean (SD)",0.85 (0.79) %
same,20(S)-PPD AUClast/D,"NR1I2 rs1464602 AG, mean (SD)",0.85 (0.89)
same,20(S)-PPD Cmax/D,"NR1I2 rs1464602 AG, mean (SD)",0.03 (0.03)
same,Ratio 20(S)-PPD/CK AUClast/D,"NR1I2 rs1464602 AG, mean (SD)",3.45 (6.88) %
same,Ratio 20(S)-PPD/CK Cmax/D,"NR1I2 rs1464602 AG, mean (SD)",0.80 (1.32) %
same,20(S)-PPD AUClast/D,"NR1I2 rs1464602 GG, mean (SD)",1.09 (1.05)
same,20(S)-PPD Cmax/D,"NR1I2 rs1464602 GG, mean (SD)",0.04 (0.04)
same,Ratio 20(S)-PPD/CK AUClast/D,"NR1I2 rs1464602 GG, mean (SD)",7.81 (8.88) %
same,Ratio 20(S)-PPD/CK Cmax/D,"NR1I2 rs1464602 GG, mean (SD)",2.40 (3.04) %
same,20(S)-PPD AUClast/D,"NR1I2 rs1523127 AA, mean (SD)",0.87 (0.86)
same,20(S)-PPD Cmax/D,"NR1I2 rs1523127 AA, mean (SD)",0.03 (0.03)
same,Ratio 20(S)-PPD/CK AUClast/D,"NR1I2 rs1523127 AA, mean (SD)",4.60 (7.04) %
same,Ratio 20(S)-PPD/CK Cmax/D,"NR1I2 rs1523127 AA, mean (SD)",1.27 (1.98) %
same,20(S)-PPD AUClast/D,"NR1I2 rs1523127 CA, mean (SD)",0.73 (0.52)
same,20(S)-PPD Cmax/D,"NR1I2 rs1523127 CA, mean (SD)",0.02 (0.02)
same,Ratio 20(S)-PPD/CK AUClast/D,"NR1I2 rs1523127 CA, mean (SD)",3.64 (3.52) %
same,Ratio 20(S)-PPD/CK Cmax/D,"NR1I2 rs1523127 CA, mean (SD)",0.87 (0.80) %
same,20(S)-PPD AUClast/D,"NR1I2 rs1523127 CC, n = 1",0.32 (−) ^2)
same,20(S)-PPD Cmax/D,"NR1I2 rs1523127 CC, n = 1",0.01 (−) ^2)
same,Ratio 20(S)-PPD/CK AUClast/D,"NR1I2 rs1523127 CC, n = 1",1.14 (−) ^2) %
same,Ratio 20(S)-PPD/CK Cmax/D,"NR1I2 rs1523127 CC, n = 1",0.22 (−) ^2) %
same,20(S)-PPD AUClast/D,"NR1I2 rs2276707 CC, mean (SD)",0.79 (0.54)
same,20(S)-PPD Cmax/D,"NR1I2 rs2276707 CC, mean (SD)",0.03 (0.02)
same,Ratio 20(S)-PPD/CK AUClast/D,"NR1I2 rs2276707 CC, mean (SD)",5.07 (6.48) %
same,Ratio 20(S)-PPD/CK Cmax/D,"NR1I2 rs2276707 CC, mean (SD)",1.15 (1.37) %
same,20(S)-PPD AUClast/D,"NR1I2 rs2276707 CT, mean (SD)",0.79 (0.77)
same,20(S)-PPD Cmax/D,"NR1I2 rs2276707 CT, mean (SD)",0.03 (0.03)
same,Ratio 20(S)-PPD/CK AUClast/D,"NR1I2 rs2276707 CT, mean (SD)",3.49 (4.74) %
same,Ratio 20(S)-PPD/CK Cmax/D,"NR1I2 rs2276707 CT, mean (SD)",1.12 (1.87) %
same,20(S)-PPD AUClast/D,"NR1I2 rs2276707 TT, mean (SD)",1.04 (1.19)
same,20(S)-PPD Cmax/D,"NR1I2 rs2276707 TT, mean (SD)",0.03 (0.03)
same,Ratio 20(S)-PPD/CK AUClast/D,"NR1I2 rs2276707 TT, mean (SD)",5.91 (10.37) %
same,Ratio 20(S)-PPD/CK Cmax/D,"NR1I2 rs2276707 TT, mean (SD)",1.27 (1.99) %
same,20(S)-PPD AUClast/D,"NR1I2 rs2472682 AA, mean (SD)",1.08 (1.14)
same,20(S)-PPD Cmax/D,"NR1I2 rs2472682 AA, mean (SD)",0.04 (0.04)
same,Ratio 20(S)-PPD/CK AUClast/D,"NR1I2 rs2472682 AA, mean (SD)",7.47 (9.73) %
same,Ratio 20(S)-PPD/CK Cmax/D,"NR1I2 rs2472682 AA, mean (SD)",2.06 (2.76) %
same,20(S)-PPD AUClast/D,"NR1I2 rs2472682 CA, mean (SD)",0.66 (0.50)
same,20(S)-PPD Cmax/D,"NR1I2 rs2472682 CA, mean (SD)",0.02 (0.02)
same,Ratio 20(S)-PPD/CK AUClast/D,"NR1I2 rs2472682 CA, mean (SD)",2.12 (1.73) %
same,Ratio 20(S)-PPD/CK Cmax/D,"NR1I2 rs2472682 CA, mean (SD)",0.59 (0.51) %
same,20(S)-PPD AUClast/D,"NR1I2 rs2472682 CC, mean (SD)",0.87 (0.59)
same,20(S)-PPD Cmax/D,"NR1I2 rs2472682 CC, mean (SD)",0.03 (0.02)
same,Ratio 20(S)-PPD/CK AUClast/D,"NR1I2 rs2472682 CC, mean (SD)",5.01 (4.45) %
same,Ratio 20(S)-PPD/CK Cmax/D,"NR1I2 rs2472682 CC, mean (SD)",1.17 (0.97) %
same,20(S)-PPD AUClast/D,"NR1I2 rs6785049 AA, mean (SD)",0.75 (0.59)
same,20(S)-PPD Cmax/D,"NR1I2 rs6785049 AA, mean (SD)",0.03 (0.02)
same,Ratio 20(S)-PPD/CK AUClast/D,"NR1I2 rs6785049 AA, mean (SD)",5.90 (7.79) %
same,Ratio 20(S)-PPD/CK Cmax/D,"NR1I2 rs6785049 AA, mean (SD)",1.37 (1.63) %
same,20(S)-PPD AUClast/D,"NR1I2 rs6785049 AG, mean (SD)",0.72 (0.54)
same,20(S)-PPD Cmax/D,"NR1I2 rs6785049 AG, mean (SD)",0.03 (0.02)
same,Ratio 20(S)-PPD/CK AUClast/D,"NR1I2 rs6785049 AG, mean (SD)",2.64 (2.47) %
same,Ratio 20(S)-PPD/CK Cmax/D,"NR1I2 rs6785049 AG, mean (SD)",0.69 (0.58) %
same,20(S)-PPD AUClast/D,"NR1I2 rs6785049 GG, mean (SD)",1.11 (1.21)
same,20(S)-PPD Cmax/D,"NR1I2 rs6785049 GG, mean (SD)",0.04 (0.04)
same,Ratio 20(S)-PPD/CK AUClast/D,"NR1I2 rs6785049 GG, mean (SD)",6.66 (9.43) %
same,Ratio 20(S)-PPD/CK Cmax/D,"NR1I2 rs6785049 GG, mean (SD)",1.98 (2.90) %
same,20(S)-PPD AUClast/D,"NR1I2 rs7643645 AA, mean (SD)",0.95 (0.87)
same,20(S)-PPD Cmax/D,"NR1I2 rs7643645 AA, mean (SD)",0.03 (0.03)
same,Ratio 20(S)-PPD/CK AUClast/D,"NR1I2 rs7643645 AA, mean (SD)",5.31 (8.06) %
same,Ratio 20(S)-PPD/CK Cmax/D,"NR1I2 rs7643645 AA, mean (SD)",1.16 (1.57) %
same,20(S)-PPD AUClast/D,"NR1I2 rs7643645 AG, mean (SD)",0.66 (0.76)
same,20(S)-PPD Cmax/D,"NR1I2 rs7643645 AG, mean (SD)",0.03 (0.03)
same,Ratio 20(S)-PPD/CK AUClast/D,"NR1I2 rs7643645 AG, mean (SD)",3.34 (5.02) %
same,Ratio 20(S)-PPD/CK Cmax/D,"NR1I2 rs7643645 AG, mean (SD)",1.21 (2.09) %
same,20(S)-PPD AUClast/D,"NR1I2 rs7643645 GG, mean (SD)",1.14 (0.42)
same,20(S)-PPD Cmax/D,"NR1I2 rs7643645 GG, mean (SD)",0.04 (0.02)
same,Ratio 20(S)-PPD/CK AUClast/D,"NR1I2 rs7643645 GG, mean (SD)",4.98 (4.18) %
same,Ratio 20(S)-PPD/CK Cmax/D,"NR1I2 rs7643645 GG, mean (SD)",1.03 (0.83) %

# Source: article PMC6606825 (Journal of Ginseng Research, 2018)
